PubChem BioAssay
Results filed as inconclusive are left out.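 The calls were made as follows, unless noted: active = inhibition over a set limit, the all-compound mean plus 3 SD, in both replicate runs; inconclusive = over that limit in just one replicate run; inactive = at or under that limit in both runs.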

Key:
[1] = OD615 S. cerevisiae growth inhibition, permissive medium, pilot counter-assay, permissive growth control for S. cerevisiae lifespan shortening project (AID 705;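 active = growth inhibition above 25% in both replicates, a cutoff set 3 SD above the mean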); conditions: OD615, 24 h, at 10 µM, hits give high values
In short: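 Timing: 24 h exposure, 30 °C / Material: Saccharomyces cerevisiae strain carrying genetically modified DeaD replicative-lifespan system / Signal: OD at 615 nm / Compound: 10 µM single dose, 0.25% DMSO / Medium: SC raffinose/galactose permissive medium / Evaluation: reduction in yeast growth (OD615)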

[2] = Restrictive medium S. cerevisiae growth inhibition, OD615, pilot screen of yeast lifespan reduction project, restrictive growth control (AID 706;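 active = growth inhibition above a set limit, 3 SD over mean compound inhibition, in both replicates, cut at about 43% in these data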;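 also: modified DeaD lifespan yeast strain shifted to restrictive glucose medium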); conditions: OD615, 48 h, at 10 µM, hits give high values
In short: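 System: Engineered S. cerevisiae DeaD strain | Detection: OD615 | Buffer or medium: CSMM-D glucose medium | Doses: 10 µM compound, 0.25% DMSO | Timing: 4 h pre-growth plus 48 h compound exposure, 30 °C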

[3] = viability gain of MRP-1-high H69AR cells under doxorubicin, pilot screen, MRP-1 activator project, CellTiter-Glo, duplicate (AID 807;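 active = viability increase at or above a cutoff of the median across tested compounds plus 3 SD, cut at about 8.5% in these data, passing the limit was not always enough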;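 also: compound pretreatment 18-22 h then 72 h combined with doxorubicin; 0% = doxorubicin alone and 100% = vehicle without doxorubicin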); conditions: H69AR viability with doxorubicin, CellTiter-Glo luminescence; at 10 µM; hits give high values
[4] = growth suppression of beta-catenin knockout HCT116, pilot screen, human colon tumor cells (AID 823;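 active = cell viability at or below a set limit in both duplicate runs, the limit being the all-compound median minus 4 SD, cut at about 23% in these data, passing the limit was not always enough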;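 also: 0% = wells killed by 20 µM Hyamine and 100% = untreated DMSO cell wells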); conditions: CellTiter-Glo, 60 h, at 10 µM, hits give low values
[5] = growth suppression of PTEN-deleted HCT116, pilot screen, cell-based, HCT116 clonal line, CellTiter-Glo (AID 824;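 active = viability at or below 27.92% in each of two runs, the all-compound median minus 4 SD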;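 also: 0% = 20 µM Hyamine control and 100% = vehicle cell control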); conditions: 60 h, at 10 µM, hits give low values
[6] = inhibitors of the yeast RAM network, pilot screen, dse1pr::URA3 reporter, 5-FOA selection (AID 869);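 also: 0% = DMSO wells with no growth and 100% = 10 µM 1-NA-PP1 with full growth; RAM network block rescues cells from 5-FOA so hits raise OD615 growth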; conditions: S. cerevisiae dse1pr::URA3 5-FOA growth, OD615, 2 d; at 10 µM; hits give high values; strain carries analog-sensitive mutant Cbk1 kinase
[7] = RAM signaling pathway blockade in yeast – S. cerevisiae, Pdr1DBD-CYC8 efflux-inhibited sensitized strain, primary screen (AID 1298;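 active = RAM network inhibition above 8.4% in each of two replicates, 3 SD over the compound average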;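 also: 0% = DMSO untreated cells without growth and 100% = 10 µM 1-NA-PP1 full growth; higher means more yeast growth rescued from 5-FOA killing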); conditions: S. cerevisiae cbk1-as DSE1-URA3 strain, 5-FOA growth OD615, 2 d; at 50 µM; hits give high values

COc1ccccc1NC(=O)CCNC(=O)Cn1ccc2ccccc2c1=O
inactive: growth inhibition [1] -12.7% | growth inhibition [2] -11.8% | viability increase [3] -1.84% | viability [4] 96.6% | viability [5] 93.3% | inhibition [6] 0.74% | RAM network inhibition [7] 3.6%

Cc1nn(C)c(C)c1S(=O)(=O)N(CC(=O)NCc1cccs1)c1ccc(C(C)C)cc1
inactive: growth inhibition [1] -16.9% | growth inhibition [2] -13.5% | viability increase [3] -3.06% | viability [4] 99% | viability [5] 87.5% | inhibition [6] 2.2% | RAM network inhibition [7] 8.44%

S=c1sc2c(N3CCOCC3)ncnc2n1-c1ccccc1
inactive: growth inhibition [1] -11.6% | growth inhibition [2] 8.65% | viability increase [3] -3.12% | viability [4] 102% | viability [5] 94.9% | inhibition [6] 1.64% | RAM network inhibition [7] 4.8%

O=C(c1cc(-c2ccccc2)nc2ccccc12)N1CCOCC1
inactive: growth inhibition [1] -4.54% | growth inhibition [2] -9.07% | viability increase [3] -3.82% | viability [4] 102% | viability [5] 90.8% | inhibition [6] -0.135% | RAM network inhibition [7] 1.87%

COc1ccc(-c2nc(CS(=O)CC(=O)NCc3cccnc3)c(C)o2)cc1OC (stereo not drawn)
inactive: growth inhibition [1] -1.92% | growth inhibition [2] -2.94% | viability increase [3] -2.64% | viability [4] 99.5% | viability [5] 94.8% | inhibition [6] 1.42% | RAM network inhibition [7] 0.68%

Cc1cc(C)c2c(n1)SCC(=O)N2CC(=O)NCCC1=CCCCC1
inactive: growth inhibition [1] -0.205% | growth inhibition [2] 4.58% | viability increase [3] -0.04% | viability [4] 103% | viability [5] 92.9% | inhibition [6] 0.52% | RAM network inhibition [7] 2.59%

O=C(CN1C(=O)CCC1=O)Nc1nc(-c2ccccn2)cs1
inactive: growth inhibition [1] -5.94% | growth inhibition [2] -9.21% | viability increase [3] -0.35% | viability [4] 106% | viability [5] 101% | inhibition [6] 0.045% | RAM network inhibition [7] 3.42%

CCc1ccc(N2C(=O)c3sc4nnc(C)c(=O)n4c3C2=O)cc1
inactive: growth inhibition [1] -19.9% | growth inhibition [2] -7.66% | viability increase [3] -1% | viability [4] 87.9% | viability [5] 76.9% | inhibition [6] 1.4% | RAM network inhibition [7] 0.21%

CCOC(=O)c1sc(NC(=O)C2CC2)cc1C
inactive: growth inhibition [1] -9.29% | growth inhibition [2] -0.985% | viability increase [3] 0.54% | viability [4] 99.5% | viability [5] 89.4% | inhibition [6] 2.37% | RAM network inhibition [7] 0.98%

CCS(=O)(=O)N1CCN(Cc2nc3ccccc3c(=O)[nH]2)CC1
inactive: growth inhibition [1] -12.6% | growth inhibition [2] -14.4% | viability increase [3] 0.44% | viability [4] 97.5% | viability [5] 91.8% | inhibition [6] 1.33% | RAM network inhibition [7] 6.05%

O=C(Cn1ncc2c(=O)oc3ccccc3c21)N1CCc2ccccc2C1
inactive: growth inhibition [1] -12.5% | growth inhibition [2] -12.7% | viability increase [3] -1.69% | viability [4] 103% | viability [5] 94.7% | inhibition [6] 0.645% | RAM network inhibition [7] -0.07%

C=CCOc1ccc(/C(O)=C2/C(=O)C(=O)N(CCCn3ccnc3)C2c2cccs2)cc1 (stereo not drawn)
inactive: growth inhibition [1] -13.8% | growth inhibition [2] 0.445% | viability increase [3] 1.46% | viability [4] 95.2% | viability [5] 98.6% | inhibition [6] -0.285% | RAM network inhibition [7] 1.02%

O=C(N[C@@H](Cc1ccccc1)C(=O)O)c1cccnc1
inactive: growth inhibition [1] -5.99% | growth inhibition [2] -10.1% | viability increase [3] 0.01% | viability [4] 96.1% | viability [5] 96.2% | inhibition [6] 2.62% | RAM network inhibition [7] 6.61%

CN(C)c1cccc(NC(=O)Cc2ccc(F)cc2)c1
inactive: growth inhibition [1] -11.6% | growth inhibition [2] -21.4% | viability increase [3] -4.02% | viability [4] 85.4% | viability [5] 84.2% | inhibition [6] 1.14% | RAM network inhibition [7] 5.85%

O=C(NCCOC(=O)c1ccc(C(=O)OCCNC(=O)c2ccccc2)o1)c1ccccc1
inactive: growth inhibition [1] 4.22% | growth inhibition [2] 13.6% | viability increase [3] 0.02% | viability [4] 100% | viability [5] 103% | inhibition [6] 1.25% | RAM network inhibition [7] 6.33%

O=C(Nc1nnc(-c2ccc3c(c2)CCCC3)o1)C1CCCCC1
inactive: growth inhibition [1] -16.5% | growth inhibition [2] -4.87% | viability increase [3] -2.6% | viability [4] 64.5% | viability [5] 62% | inhibition [6] 3.24% | RAM network inhibition [7] 4.48%

O=C(C1CCCN(S(=O)(=O)c2ccccc2)C1)N1CCCCCC1 (stereo not drawn)
inactive: growth inhibition [1] -1.18% | growth inhibition [2] 0% | viability increase [3] -1.36% | viability [4] 79.6% | viability [5] 94.3% | inhibition [6] 1.79% | RAM network inhibition [7] 4.15%

CC(=O)Nc1ccc(OC/C=C(\C)Cl)cc1
inactive: growth inhibition [1] -16.6% | growth inhibition [2] -7.54% | viability increase [3] -1.2% | viability [4] 101% | viability [5] 101% | inhibition [6] 0.895% | RAM network inhibition [7] 2.95%

CCC(C)NC(=O)c1c(-c2cc(Cl)c(OC)c(Cl)c2)noc1C (stereo not drawn)
inactive: growth inhibition [1] -15% | growth inhibition [2] -11.9% | viability increase [3] 0.42% | viability [4] 96.7% | viability [5] 93% | inhibition [6] 0.895% | RAM network inhibition [7] 5.69%

CC(C)(C)c1ccc(NC(=O)NCc2ccco2)cc1
inactive: growth inhibition [1] -8.65% | growth inhibition [2] 2.62% | viability increase [3] -5% | viability [4] 63.8% | viability [5] 64.5% | inhibition [6] 1.23% | RAM network inhibition [7] -0.31%

CCOC(=O)c1csc(NC(=O)C(C)(C)C)n1
inactive: growth inhibition [1] -6.04% | growth inhibition [2] -0.045% | viability increase [3] 2.71% | viability [4] 105% | viability [5] 98.8% | inhibition [6] 0.48% | RAM network inhibition [7] -1.57%

Cc1csc(=N)n1-c1ccc(Cl)cc1
inactive: growth inhibition [1] -6.4% | growth inhibition [2] -7.49% | viability increase [3] 0.86% | viability [4] 82.5% | viability [5] 80.7% | inhibition [6] 1.35% | RAM network inhibition [7] 9.58%

Cc1ccccc1Nc1ncnc2c1cnn2-c1ccccc1
inactive: growth inhibition [1] -4.67% | growth inhibition [2] -4.63% | viability increase [3] -3.78% | viability [4] 86% | viability [5] 84.3% | inhibition [6] -0.23% | RAM network inhibition [7] -0.01%

CC(=O)Nc1nnc(SCc2cccc(F)c2)s1
inactive: growth inhibition [1] -1.17% | growth inhibition [2] -1.06% | viability increase [3] -0.12% | viability [4] 108% | viability [5] 104% | inhibition [6] 1.99% | RAM network inhibition [7] 4.84%
